{"source": "ChEMBL document CHEMBL3414473", "key": {"[1]": {"biological_target": "T1, PH domain leucine-rich repeat-containing protein phosphatase 1 (Homo sapiens, UniProt O60346)", "T1 sequence (O60346 whole entry, the tested form may be a part)": "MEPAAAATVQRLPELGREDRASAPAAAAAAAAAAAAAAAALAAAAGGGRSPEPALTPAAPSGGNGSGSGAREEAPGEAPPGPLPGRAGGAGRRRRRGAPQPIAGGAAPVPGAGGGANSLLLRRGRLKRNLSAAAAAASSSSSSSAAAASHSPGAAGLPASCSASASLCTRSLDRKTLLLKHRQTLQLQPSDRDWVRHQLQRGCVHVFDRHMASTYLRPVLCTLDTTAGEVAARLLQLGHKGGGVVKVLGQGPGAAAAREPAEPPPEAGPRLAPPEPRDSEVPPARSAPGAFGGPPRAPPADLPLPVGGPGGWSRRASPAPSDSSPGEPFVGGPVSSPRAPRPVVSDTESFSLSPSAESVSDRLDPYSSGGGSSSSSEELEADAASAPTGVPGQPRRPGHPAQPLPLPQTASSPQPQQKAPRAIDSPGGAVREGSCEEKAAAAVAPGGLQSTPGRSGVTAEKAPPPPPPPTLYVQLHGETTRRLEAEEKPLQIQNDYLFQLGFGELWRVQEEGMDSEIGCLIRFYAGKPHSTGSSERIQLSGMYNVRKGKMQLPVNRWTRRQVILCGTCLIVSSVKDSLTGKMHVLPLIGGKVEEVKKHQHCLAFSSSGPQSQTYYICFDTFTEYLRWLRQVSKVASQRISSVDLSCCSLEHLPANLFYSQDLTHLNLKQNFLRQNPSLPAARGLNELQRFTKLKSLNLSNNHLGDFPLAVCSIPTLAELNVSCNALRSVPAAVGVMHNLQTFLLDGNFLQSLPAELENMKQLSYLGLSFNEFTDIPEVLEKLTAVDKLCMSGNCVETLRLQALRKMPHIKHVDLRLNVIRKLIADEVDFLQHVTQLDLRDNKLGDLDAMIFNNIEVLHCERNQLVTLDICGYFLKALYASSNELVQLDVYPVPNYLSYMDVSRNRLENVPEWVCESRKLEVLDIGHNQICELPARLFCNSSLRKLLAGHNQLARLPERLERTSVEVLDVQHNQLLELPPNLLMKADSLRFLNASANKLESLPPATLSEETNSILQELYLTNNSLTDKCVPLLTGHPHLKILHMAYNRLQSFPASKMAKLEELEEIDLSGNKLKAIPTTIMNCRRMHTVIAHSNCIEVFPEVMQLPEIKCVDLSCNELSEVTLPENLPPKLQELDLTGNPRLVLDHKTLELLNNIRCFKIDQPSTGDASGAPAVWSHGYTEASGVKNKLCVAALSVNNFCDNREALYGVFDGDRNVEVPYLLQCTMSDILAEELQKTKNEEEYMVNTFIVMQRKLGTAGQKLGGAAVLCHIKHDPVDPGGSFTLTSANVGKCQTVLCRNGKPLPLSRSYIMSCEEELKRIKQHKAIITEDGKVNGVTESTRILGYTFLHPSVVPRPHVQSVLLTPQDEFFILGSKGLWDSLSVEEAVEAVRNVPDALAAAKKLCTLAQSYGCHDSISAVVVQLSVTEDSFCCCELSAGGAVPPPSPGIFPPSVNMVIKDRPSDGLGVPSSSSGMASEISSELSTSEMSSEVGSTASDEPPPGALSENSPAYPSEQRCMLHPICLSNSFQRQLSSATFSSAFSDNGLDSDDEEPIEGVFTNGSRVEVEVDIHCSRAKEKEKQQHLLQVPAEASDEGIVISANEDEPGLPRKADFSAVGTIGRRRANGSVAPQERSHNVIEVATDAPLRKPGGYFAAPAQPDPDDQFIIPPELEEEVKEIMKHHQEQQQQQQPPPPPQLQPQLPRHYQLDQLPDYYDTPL", "assay": "Inhibition of PHLPP1-mediated reduction in phosphorylation of Akt at Ser473 in human LNCAP cells after 24 hrs by Western blot analysis", "format": "cell-based", "in_short": "(§1)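 LNCaP or PC-3 cells treated at various concentrations for 24 h in serum-free medium. Lysed in SDS buffer (50 mM Tris pH 8, 10 mM EDTA, 1% SDS, protease inhibitors); equal protein run on SDS-PAGE and transferred to nitrocellulose. Primary antibodies 1:1000 overnight at 4 °C, HRP secondary 1:2000; detected by ECL.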"}, "[2]": {"biological_target": "T1, PH domain leucine-rich repeat-containing protein phosphatase 1", "assay": "Inhibition of PHLPP1-mediated reduction in phosphorylation of MDM2 in human LNCAP cells after 24 hrs by Western blot analysis", "format": "cell-based", "in_short": "as §1"}, "LNCaP [3]": {"tested_on": "LNCaP", "assay": "Induction of Akt localization to human LNCAP cell membrane at 5 uM after 24 hrs by immunofluorescence staining analysis", "format": "functional, cell-based", "in_short": "(§2)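 LNCaP cells on poly-L-lysine-coated surfaces, treated in serum-free medium for 24 h. Fixed in 4% formaldehyde, permeabilized with 0.1% Triton X-100, blocked in 1% FBS, primary antibody (1:300) overnight, then Alexa Fluor secondary 2 h; DAPI nuclei; confocal imaging with cross-sectional fluorescence intensity analysis.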"}, "[4]": {"biological_target": "T1, PH domain leucine-rich repeat-containing protein phosphatase 1", "assay": "Inhibition of PHLPP1-mediated reduction in phosphorylation of IKK in human LNCAP cells after 24 hrs by Western blot analysis", "format": "cell-based", "in_short": "as §1"}, "[5]": {"biological_target": "T2, 3-phosphoinositide-dependent protein kinase 1 (Homo sapiens, UniProt O15530)", "T2 sequence (O15530 whole entry)": "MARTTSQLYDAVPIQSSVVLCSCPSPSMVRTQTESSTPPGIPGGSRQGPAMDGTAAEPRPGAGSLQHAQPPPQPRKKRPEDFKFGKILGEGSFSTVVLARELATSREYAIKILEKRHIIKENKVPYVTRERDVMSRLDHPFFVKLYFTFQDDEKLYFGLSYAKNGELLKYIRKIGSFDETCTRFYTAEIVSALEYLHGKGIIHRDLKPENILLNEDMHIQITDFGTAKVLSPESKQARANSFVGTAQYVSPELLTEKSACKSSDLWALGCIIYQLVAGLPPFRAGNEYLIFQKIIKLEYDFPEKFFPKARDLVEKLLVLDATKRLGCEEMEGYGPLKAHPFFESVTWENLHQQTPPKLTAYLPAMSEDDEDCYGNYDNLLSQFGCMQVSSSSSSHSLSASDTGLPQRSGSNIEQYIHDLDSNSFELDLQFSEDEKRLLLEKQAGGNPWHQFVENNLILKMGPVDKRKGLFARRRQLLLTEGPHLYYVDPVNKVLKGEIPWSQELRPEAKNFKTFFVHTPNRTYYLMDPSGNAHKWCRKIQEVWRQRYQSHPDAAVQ", "assay": "Binding affinity to GST-tagged PH domain of PDK1 (unknown origin) by surface Plasmon resonance spectroscopy", "in_short": "(§3)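 SPR: GST-tagged PH domain fusion protein immobilized on CM5 chip by amine coupling to about 17000 RU. Analyte injected at 1–20 µM at 30 µL/min; DMSO in samples and running buffer ≤1% (v/v). Kd obtained from sensorgram fitting.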"}, "PC-3 [6]": {"tested_on": "PC-3", "assay": "In vivo antitumor efficacy in human PC3 cells xenografted athymic nude mouse assessed as decrease in phosphorylation of Akt at Ser473 in tumor at 100 mg/kg, po for 21 days relative to vehicle treated control", "format": "functional, organism-based", "parameters": "dose 100 mg/kg", "in_short": "(§4)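 Athymic nude mice given PC-3 cells sc (1 × 10⁶ per mouse); at about 50 mm³, randomized (n = 7) and dosed once daily for 21 days either ip at 50 mg/kg (vehicle saline/PEG400/DMSO/Tween 80, 65:20:10:5) or by oral gavage at 100 mg/kg (vehicle 0.5% methylcellulose/0.1% Tween 80 in water). Tumor volume measured weekly by calipers (width² × length × 0.52); phospho-proteins checked by Western blotting of tumor lysates.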"}, "PC-3 [7]": {"tested_on": "PC-3", "assay": "In vivo antitumor efficacy in human PC3 cells xenografted athymic nude mouse assessed as inhibition of tumor growth at 50 mg/kg, ip for 21 days relative to vehicle treated control", "format": "functional, organism-based", "parameters": "dose 50 mg/kg", "in_short": "as §4"}, "PC-3 [8]": {"tested_on": "PC-3", "assay": "In vivo antitumor efficacy in human PC3 cells xenografted athymic nude mouse assessed as decrease in phosphorylation of Akt at Ser473 in tumor at 50 mg/kg, ip for 21 days relative to vehicle treated control", "format": "functional, organism-based", "parameters": "dose 50 mg/kg", "in_short": "as §4"}, "LNCaP [9]": {"tested_on": "LNCaP", "assay": "Induction of Akt localization to human LNCAP cell membrane after 24 hrs by immunofluorescence staining analysis", "format": "functional, cell-based", "in_short": "as §2"}, "[10]": {"biological_target": "T1, PH domain leucine-rich repeat-containing protein phosphatase 1", "assay": "Binding affinity to GST-tagged PH domain of PHLPP1 (unknown origin) by surface Plasmon resonance spectroscopy", "in_short": "as §3"}, "PC-3 [11]": {"tested_on": "PC-3", "assay": "In vivo antitumor efficacy in human PC3 cells xenografted athymic nude mouse assessed as decrease in phosphorylation of MDM2 in tumor at 50 mg/kg, ip for 21 days relative to vehicle treated control", "format": "functional, organism-based", "parameters": "dose 50 mg/kg", "in_short": "as §4"}, "PC-3 [12]": {"tested_on": "PC-3", "assay": "Antiproliferative activity against human PTEN-negative PC3 cells assessed as suppression of cell viability after 24 hrs by MTT assay in serum free medium", "format": "functional, cell-based"}, "[13]": {"biological_target": "T1, PH domain leucine-rich repeat-containing protein phosphatase 1", "assay": "Inhibition of PHLPP1-mediated reduction in phosphorylation of Akt at Thr308 in human PC3 cells after 24 hrs by Western blot analysis", "format": "cell-based", "details": "PC-3", "in_short": "as §1"}, "[14]": {"biological_target": "T1, PH domain leucine-rich repeat-containing protein phosphatase 1", "assay": "Inhibition of PHLPP1-mediated reduction in phosphorylation of IKK in human PC3 cells after 24 hrs by Western blot analysis", "format": "cell-based", "details": "PC-3", "in_short": "as §1"}, "PC-3 [15]": {"tested_on": "PC-3", "assay": "In vivo antitumor efficacy in human PC3 cells xenografted athymic nude mouse assessed as decrease in phosphorylation of IKK in tumor at 100 mg/kg, po for 21 days relative to vehicle treated control", "format": "functional, organism-based", "parameters": "dose 100 mg/kg", "in_short": "as §4"}, "[16]": {"biological_target": "T1, PH domain leucine-rich repeat-containing protein phosphatase 1", "details": "LNCaP, 2.5 to 25 uM"}, "LNCaP [17]": {"tested_on": "LNCaP", "assay": "Induction of PHLPP1 localization to human LNCAP cell membrane after 24 hrs by immunofluorescence staining analysis", "format": "functional, cell-based", "in_short": "as §2"}, "LNCaP [18]": {"tested_on": "LNCaP", "assay": "Induction of Akt-PHLPP1 complex to human LNCAP cell membrane after 24 hrs by immunofluorescence staining analysis", "format": "functional, cell-based"}, "PC-3 [19]": {"tested_on": "PC-3", "assay": "In vivo antitumor efficacy in human PC3 cells xenografted athymic nude mouse assessed as decrease in phosphorylation of IKK in tumor at 50 mg/kg, ip for 21 days relative to vehicle treated control", "format": "functional, organism-based", "parameters": "dose 50 mg/kg", "in_short": "as §4"}, "[20]": {"biological_target": "T1, PH domain leucine-rich repeat-containing protein phosphatase 1", "assay": "Inhibition of PHLPP1-mediated reduction in phosphorylation of Akt at Thr308 in human LNCAP cells after 24 hrs by Western blot analysis", "format": "cell-based", "in_short": "as §1"}, "[21]": {"biological_target": "T1, PH domain leucine-rich repeat-containing protein phosphatase 1", "assay": "Inhibition of PHLPP1-mediated reduction in phosphorylation of MDM2 in human PC3 cells after 24 hrs by Western blot analysis", "format": "cell-based", "details": "PC-3", "in_short": "as §1"}, "PC-3 [22]": {"tested_on": "PC-3", "assay": "In vivo antitumor efficacy in human PC3 cells xenografted athymic nude mouse assessed as decrease in phosphorylation of MDM2 in tumor at 100 mg/kg, po for 21 days relative to vehicle treated control", "format": "functional, organism-based", "parameters": "dose 100 mg/kg", "in_short": "as §4"}, "LNCaP [23]": {"tested_on": "LNCaP", "assay": "Induction of PHLPP1 localization to human LNCAP cell membrane at 5 uM after 24 hrs by immunofluorescence staining analysis", "format": "functional, cell-based", "in_short": "as §2"}, "PC-3 [24]": {"tested_on": "PC-3", "assay": "In vivo antitumor efficacy in human PC3 cells xenografted athymic nude mouse assessed as decrease in phosphorylation of Akt at Thr308 in tumor at 100 mg/kg, po for 21 days relative to vehicle treated control", "format": "functional, organism-based", "parameters": "dose 100 mg/kg", "in_short": "as §4"}}, "note": "pKd: −log10 of the molar value. Active and inactive are the calls of the source. The calls are words filed in the database; no cut-off is given here.", "data": [{"compound": "Cc1c(S(N)(=O)=O)cc2c(c1C)OC(C)(CCCC(C)C)CC2", "note": "(centres undefined)", "values": [{"measurement": "inhibition", "setting": "[1]", "value": "Dose-dependent effect"}, {"measurement": "inhibition", "setting": "[2]", "value": "Dose-dependent effect"}, {"measurement": "Activity", "setting": "LNCaP [3]", "value": "Active"}, {"measurement": "inhibition", "setting": "[4]", "value": "Dose-dependent effect"}, {"measurement": "pKd", "setting": "[5]", "value": 4.71}, {"measurement": "Activity", "setting": "PC-3 [6]", "value": "Active"}, {"measurement": "Activity", "setting": "PC-3 [7]", "value": "Active"}, {"measurement": "inhibition", "setting": "PC-3 [8]", "value": "Active"}, {"measurement": "Activity", "setting": "LNCaP [9]", "value": "Dose-dependent effect"}, {"measurement": "pKd", "setting": "[10]", "value": 6.14}, {"measurement": "inhibition", "setting": "PC-3 [11]", "value": "Active"}, {"measurement": "Activity", "setting": "PC-3 [12]", "value": "Active"}, {"measurement": "inhibition", "setting": "[13]", "value": "inactive"}, {"measurement": "inhibition", "setting": "[14]", "value": "Dose-dependent effect"}, {"measurement": "Activity", "setting": "PC-3 [15]", "value": "Active"}, {"measurement": "inhibition", "setting": "[16]", "value": "Active"}, {"measurement": "Activity", "setting": "LNCaP [17]", "value": "Dose-dependent effect"}, {"measurement": "Activity", "setting": "LNCaP [18]", "value": "Dose-dependent effect"}, {"measurement": "inhibition", "setting": "PC-3 [19]", "value": "Active"}, {"measurement": "inhibition", "setting": "[20]", "value": "inactive"}, {"measurement": "inhibition", "setting": "[21]", "value": "Dose-dependent effect"}, {"measurement": "Activity", "setting": "PC-3 [22]", "value": "Active"}, {"measurement": "Activity", "setting": "LNCaP [23]", "value": "Active"}, {"measurement": "inhibition", "setting": "PC-3 [24]", "value": "inactive"}]}]}
